Tests used:
[1] = Drug level in Sprague-Dawley rat brain at 3 mg/kg, po measured 2 hrs post dose by LC-MS/MS analysis; type: ADME, organism-based; settings: read-out: Drug uptake
Procedure, shortened: (§1)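 Drug-naive Sprague−Dawley rats (n = 4−5/group) were dosed orally once in 5% Solutol plus 20% Captisol in 25 mM PBS, pH 2, and euthanized 2 h later by CO₂. CSF was drawn from the cisterna magna. Drug was measured in CSF, brain and plasma; data as mean ± SEM.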

[2] = Drug level in Sprague-Dawley rat plasma at 3 mg/kg, po measured 2 hrs post dose by LC-MS/MS analysis; type: ADME, organism-based; procedure, shortened: as §1
[3] = Drug level in Sprague-Dawley rat CSF at 0.3 mg/kg, po measured 2 hrs post dose by LC-MS/MS analysis; type: ADME, organism-based, Cerebrospinal fluid; settings: read-out: Drug uptake; procedure, shortened: as §1
[4] = Thermodynamic solubility in pH 7.4 PBS by shake flask method; type: physicochemical; settings: read-out: Therm_solubility
Procedure, shortened: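 Thermodynamic shake-flask solubility in PBS, pH 7.4.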

[5] = Drug level in Sprague-Dawley rat CSF at 10 mg/kg, po measured 2 hrs post dose by LC-MS/MS analysis; type: ADME, organism-based, Cerebrospinal fluid; settings: read-out: Drug uptake; procedure, shortened: as §1
[6] = Drug level in Sprague-Dawley rat brain at 10 mg/kg, po measured 2 hrs post dose by LC-MS/MS analysis; type: ADME, organism-based; settings: read-out: Drug uptake; procedure, shortened: as §1
Rattus norvegicus [7] = experiment: In vivo inhibition of glycine transporter-1 in Sprague-Dawley rat assessed as CSF glycine level at 10 mg/kg, po measured 2 hrs post dose by LC-MS/MS analysis relative to control; type: functional; set-up: scale not given: the % may be the effect or the level left
Procedure, shortened: (§2)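 Drug-naive adult male Sprague-Dawley rats, n = 4-5 per group, given a single oral dose of 0.4, 1.5, 4.7 or 15.7 μmol/kg. Vehicle was 5% Solutol + 10% Captisol in 25 mM PBS, pH 2. At 2 h, rats were killed by CO₂. CSF (50-100 μL) was taken from the cisterna magna, and brain and plasma were also collected. Glycine was measured by LC-MS/MS against a deuterated-glycine internal standard. Results given as % vehicle control (vehicle 30 min post-dose), mean ± SEM. Two-way ANOVA with Tukey test.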

[8] = Drug level in Sprague-Dawley rat brain at 1 mg/kg, po measured 2 hrs post dose by LC-MS/MS analysis; type: ADME, organism-based; settings: read-out: Drug uptake; procedure, shortened: as §1
[9] = Metabolic stability in rat liver microsomes assessed as parent compound remaining at 3 uM incubated for 15 mins by LC-MS analysis; type: ADME, Microsome; settings: liver microsomes, read-out: Stability
Procedure, shortened: (§3)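 Liver microsomes incubated with compound at 3 μM for 15 min. Parent compound remaining was quantified by LC-MS.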

[10] = Drug level in Sprague-Dawley rat plasma at 1 mg/kg, po measured 2 hrs post dose by LC-MS/MS analysis; type: ADME, organism-based; procedure, shortened: as §1
[11] = Drug level in Sprague-Dawley rat plasma at 10 mg/kg, po measured 2 hrs post dose by LC-MS/MS analysis; type: ADME, organism-based; procedure, shortened: as §1
[12] = Metabolic stability in human liver microsomes assessed as parent compound remaining at 3 uM incubated for 15 mins by LC-MS analysis; type: ADME, Microsome; procedure, shortened: as §3
[13] = Protein binding in rat plasma; type: ADME, cell-free; settings: read-out: PPB (converted)
[14] = biological target: T1, Sodium- and chloride-dependent glycine transporter 1 (Homo sapiens, UniProt P48067); experiment: Inhibition of glycine transporter-1B in human JAR cells assessed as reduction in [14C]glycine uptake preincubated for 10 mins followed by [14C]glycine addition measured after 3 hrs by scintillation proximity assay; type: cell-based
T1 sequence (P48067 whole entry): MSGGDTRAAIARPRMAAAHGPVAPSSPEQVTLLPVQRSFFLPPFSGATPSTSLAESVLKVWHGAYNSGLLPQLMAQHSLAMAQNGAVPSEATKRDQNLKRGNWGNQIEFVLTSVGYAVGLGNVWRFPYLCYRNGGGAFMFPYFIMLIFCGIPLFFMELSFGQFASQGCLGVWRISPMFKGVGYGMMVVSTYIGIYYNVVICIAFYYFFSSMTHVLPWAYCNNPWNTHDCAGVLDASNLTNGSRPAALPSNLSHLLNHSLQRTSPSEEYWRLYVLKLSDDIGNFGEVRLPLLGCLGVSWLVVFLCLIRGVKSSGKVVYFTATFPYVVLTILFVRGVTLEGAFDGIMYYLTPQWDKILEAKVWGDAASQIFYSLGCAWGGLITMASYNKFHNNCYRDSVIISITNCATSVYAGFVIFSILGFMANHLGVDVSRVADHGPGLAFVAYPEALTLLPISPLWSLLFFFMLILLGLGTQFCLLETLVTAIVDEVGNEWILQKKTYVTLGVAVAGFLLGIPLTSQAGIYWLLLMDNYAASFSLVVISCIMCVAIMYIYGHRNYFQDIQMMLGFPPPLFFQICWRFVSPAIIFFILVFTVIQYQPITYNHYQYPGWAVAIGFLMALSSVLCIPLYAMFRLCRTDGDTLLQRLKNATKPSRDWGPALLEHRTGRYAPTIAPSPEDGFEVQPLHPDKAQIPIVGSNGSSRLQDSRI
Procedure, shortened: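 Whole-cell SPA in JAR cells, which endogenously express hGlyT-1b. Cells (50,000 per well) were attached overnight in RPMI/10% FBS at 37 °C, 5% CO₂. [¹⁴C]glycine was then added and incubated 3 h at 37 °C. The assay window was set with unlabeled glycine. A reference standard ran on each plate. IC₅₀ values are means of n ≥ 2.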

[15] = Drug level in Sprague-Dawley rat brain at 0.3 mg/kg, po measured 2 hrs post dose by LC-MS/MS analysis; type: ADME, organism-based; settings: read-out: Drug uptake; procedure, shortened: as §1
[16] = Drug level in cynomolgus monkey CSF at 10 mg/kg, po measured at 4 hrs post dose by LC-MS/MS analysis; type: ADME, organism-based, Macaca fascicularis, Cerebrospinal fluid; settings: read-out: Drug uptake
Procedure, shortened: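 Cynomolgus monkeys (n = 3/group) fitted with subcutaneous CSF ports were dosed orally at 0.4−15.7 μmol/kg in 5% Solutol plus 20% Captisol in 25 mM PBS, pH 2. CSF (about 0.30 mL) and blood were sampled predose and at 0.5, 1, 2, 3, 4, 8, 12 and 24 h. Quantitation limit 1.0 ng/mL; mean ± SD.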

Rattus norvegicus [17] = experiment: In vivo inhibition of glycine transporter-1 in Sprague-Dawley rat assessed as CSF glycine level at 3 mg/kg, po measured 2 hrs post dose by LC-MS/MS analysis relative to control; type: functional; set-up: scale not given: the % may be the effect or the level left; procedure, shortened: as §2
[18] = Drug level in Sprague-Dawley rat plasma at 0.3 mg/kg, po measured 2 hrs post dose by LC-MS/MS analysis; type: ADME, organism-based; procedure, shortened: as §1
[19] = Drug level in Sprague-Dawley rat CSF at 3 mg/kg, po measured 2 hrs post dose by LC-MS/MS analysis; type: ADME, organism-based, Cerebrospinal fluid; settings: read-out: Drug uptake; procedure, shortened: as §1
[20] = Drug level in Sprague-Dawley rat CSF at 1 mg/kg, po measured 2 hrs post dose by LC-MS/MS analysis; type: ADME, organism-based, Cerebrospinal fluid; settings: read-out: Drug uptake; procedure, shortened: as §1
Rattus norvegicus [21] = experiment: In vivo inhibition of glycine transporter-1 in Sprague-Dawley rat assessed as CSF glycine level at 0.3 mg/kg, po measured 2 hrs post dose by LC-MS/MS analysis relative to control; type: functional; set-up: scale not given: the % may be the effect or the level left; procedure, shortened: as §2
Rattus norvegicus [22] = experiment: In vivo inhibition of glycine transporter-1 in Sprague-Dawley rat assessed as CSF glycine level at 1 mg/kg, po measured 2 hrs post dose by LC-MS/MS analysis relative to control; type: functional; set-up: scale not given: the % may be the effect or the level left; procedure, shortened: as §2

concentration at 2 h [1] [nM] | concentration at 2 h [2] [nM] | concentration at 2 h [3] | solubility thermodynamic [4] [µM] | concentration at 2 h [5] [nM] | concentration at 2 h [6] [nM] | concentration at 2 h [8] [nM] | remaining at 0.25 h, 3 µM [9] [%] | concentration at 2 h [10] [nM] | concentration at 2 h [11] [nM] | IC50 [14] [nM] | concentration at 2 h [15] [nM] | concentration at 2 h [18] [nM] | concentration at 2 h [19] [nM] | concentration at 2 h [20] [nM] | SMILES | Activity (Rattus norvegicus [7]) [%] | Activity (Rattus norvegicus [17]) [%] | Activity (Rattus norvegicus [21]) [%] | Activity (Rattus norvegicus [22]) [%] | further results
12.5 | 52.2 | < 1 ng/mL | 22.2 | 1.7 | 32.2 | 3.6 | 76 | 11.4 | 318 | 1.06 | 3.2 | 3.2 | 0.5 | 0.1 | CC(NC(=O)c1ccc(C(F)(F)F)cc1Cl)C1(N2CCN(S(=O)(=O)c3cn(C)nn3)CC2)CCC(F)(F)CC1.Cl (single isomer, unassigned; (+)) | 326.4 | 160.5 | 100.4 | 119.3 | Stability ([12]; microsomes, 0.25 h, 3 µM): 74%; fraction unbound [13]: 0.13; concentration at 4 h [16]: 8.4 ng/mL
39.2 | 204 | 2.7 nM | 9.9 | 7.5 | 64.9 | 13.1 | 85 | 76.9 | 432 | 0.671 | 7.5 | 18 | 4 | 3.7 | Cl.Cn1cc(S(=O)(=O)N2CCN(C3(CNC(=O)c4ccc(C(F)(F)F)cc4Cl)CCC(F)(F)CC3)CC2)nn1 | 306.4 | 251.8 | 106.6 | 166 | remaining at 0.25 h, 3 µM ([12]; liver microsomes, read-out: Stability): 60%
